Read-outs that look alike come from different tables or passages of the source.
Tests used:
[1] = system: organic anion transporting polypeptide (OATP); details: cited from earlier work
[2] = Metabolite profiling in plasma, urine and feces; format: in vivo, human; details: for Feces %DE (dose excreted): feces 0–312 h [n = 1], 0–120 h [n = 3], 0–96 h [n = 2]; for Urine %DE (dose excreted): urine 0–24 h
How it was run: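 After a single oral 50 mg ¹⁴C dose, plasma was pooled by Hamilton AUC scheme and extracted with acetonitrile. Urine (0–24 h) was pooled by sample weight, and fecal homogenates with ≥2% dose were acetonitrile-extracted. Profiling used HPLC with radiometric detection and high-resolution MS. Metabolite % was taken from radiochromatogram peak areas. Individual plasma through 312 h was also assayed for M23 by LC–MS/MS.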

[3] = system: breast cancer resistance protein (BCRP); details: cited from earlier work
[4] = cited from earlier work
[5] = simian chronic toxicology studies; ref internal data; cited from earlier work
[6] = Safety/tolerability; format: in vivo, human; details: single 50 mg dose
How it was run: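 Safety was monitored in all dosed participants after a single 50 mg oral dose, covering AEs (MedDRA 20.1 or newer), physical exam, 12-lead ECG, vital signs, hematology, coagulation, chemistry and urinalysis. ECG and vitals were taken on Day 1; labs and vitals on Day 2. TEAEs were new or worsening AEs within 30 days of dosing.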

[7] = system: CYP3A4, CYP2D6; details: human liver microsomes; cited from earlier work
[8] = system: human CGRP receptor; details: preclinical studies; cited from earlier work
[9] = Mass balance: total radioactivity recovered in urine and feces; format: in vivo, human; details: N = 6, mean ± SD; for Proportion of radioactive dose excreted in urine (total radioactivity): through last specimen collection
How it was run: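 Healthy men received a single oral 50 mg (~200 μCi) ¹⁴C dose in PEG400/Ora-Sweet solution after a ≥10-h fast. Urine was collected in intervals and all feces during confinement; feces were weighed and homogenized. Pre-dose feces set background. Total radioactivity was measured by combustion/LSC, with BLQ (urine <89 dpm/mL, feces <81 dpm/g) set to zero. Collection continued until discharge criteria or Day 29.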

[10] = Plasma pharmacokinetics of atogepant; format: in vivo, human
How it was run: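 Fasted healthy men received a single oral 50 mg ¹⁴C dose. Blood was sampled pre-dose to 168 h, then every 72 h until discharge criteria or Day 29. Samples were centrifuged at ≥2500 g for 10 min at ~4°C, and plasma was stored at −70°C. K₂EDTA plasma was assayed by validated LC–MS/MS (1–1000 ng/mL), with BLQ set to zero. Noncompartmental analysis used actual times; ratios were taken to plasma total radioactivity.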

[11] = system: P‐glycoprotein (P‐gp); details: cited from earlier work
[12] = cited from earlier work; remark: listed apart in the source
[13] = Phase 3, placebo 1.8%, cited from earlier work
[14] = single 10–60 mg dose; healthy Japanese and White adults; cited from earlier work
[15] = Urinary excretion of atogepant and renal clearance; format: in vivo, human; details: mean ± SD; for Proportion of administered dose excreted in urine as atogepant (parent drug): LC–MS/MS, urine up to 360 h post‐dose
How it was run: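 Urine was collected pre-dose and over 0–4, 4–8, 8–12, 12–24 h, then 24-h intervals until discharge criteria or study end, and stored at −20°C. Atogepant was measured by validated LC–MS/MS (1–1000 ng/mL), with BLQ set to zero. Radioactivity was measured by combustion/LSC. Ae0–t, CLR and fraction of dose excreted were computed.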

[16] = first‐generation gepants; cited from earlier work
[17] = plasma, single oral 50 mg, N = 6, mean ± SD

SMILES: C[C@@H]1[C@H](c2c(F)ccc(F)c2F)C[C@H](NC(=O)c2cnc3c(c2)C[C@@]2(C3)C(=O)Nc3ncccc32)C(=O)N1CC(F)(F)F [Atogepant]
- Substrate of OATP [1]: substrate
- Disproportionate human metabolites ([2]; comparison of this study to in vivo rat and monkey studies): no disproportionate human metabolites
- Feces %DE (dose excreted) ([2]; mean ± SD, ND = not detected or < 1% of dose or AUC0–t, listed as Parent): 42.2 ± 4.2%
- Feces %DE (dose excreted) ([2]; mean ± SD, ND = not detected or < 1% of dose or AUC0–t, listed as parent drug): 42%
- dose excreted ([2]; human, feces, oral, 50 mg, Share of fecal radioactivity recovery, unabsorbed drug, biliary excretion, and/or intestinal secretion): ~52%
- Plasma %AUC0–t (percent of radioactive exposure) ([2]; pooled plasma 0–36 h (0–24 h for one participant), HPLC‐RAD, N = 6, mean ± SD, ND = not detected or < 1% of dose or AUC0–t): 84.7 ± 9.2%
- Urine %DE (dose excreted) ([2]; N = 6, mean ± SD, ND = not detected or < 1% of dose or AUC0–t): 5%
- Urine %DE (dose excreted) ([2]; N = 6, mean ± SD, ND = not detected or < 1% of dose or AUC0–t, listed as Parent): 5.21 ± 1.69%
- Substrate of BCRP [3]: substrate
- Accumulation with daily dosing [4]: does not accumulate with daily dosing
- Bioavailability, tablet vs. PEG solution dosing [4]: higher with tablet vs. PEG solution dosing
- No‐observed‐adverse‐effect level [5]: 300 mg/kg
- Tolerability ([6]; healthy males N = 6): well‐tolerated
- ALT or AST elevations ([6]; healthy participants N = 6): no ALT or AST elevations observed
- Enzymes metabolizing atogepant [7]: predominantly metabolized via CYP3A4 with minor involvement of CYP2D6
- Affinity, potency and selectivity for the receptor [8]: high affinity, potency, and selectivity
- Proportion of radioactive dose excreted in feces (total radioactivity) ([9]; through last specimen collection (336 h, 14 days)): 81%
- Proportion of radioactive dose excreted in urine (total radioactivity) [9]: 8%
- Proportion of radioactive dose excreted in urine (total radioactivity) ([9]; listed as atogepant): ~ 8%
- Time after dosing up to which atogepant plasma concentrations were measurable ([10]; LOQ 1 ng/mL): up to 120 h
- AUC(0-inf) ([10]; male, human, plasma, po, 50 mg): 2220 ± 966 ng·h/mL
- AUC(0-t) ([10]; male, human, plasma, po, 50 mg): 2180 ± 960 ng·h/mL
- Cmax ([10]; male, human, plasma, po, 50 mg): 367 ± 189 ng/mL
- half-life ([10]; male, human, plasma, po, 50 mg): 18.5 ± 11.9 h
- AUC0–t, atogepant/total radioactivity ratio [10, 17]: 0.776 ± 0.167
- AUC0–∞, atogepant/total radioactivity ratio [10, 17]: 0.728 ± 0.172
- C max, atogepant/total radioactivity ratio [10, 17]: 0.997 ± 0.286
- AUC0–∞, atogepant/total radioactivity ratio ([10]; plasma, single oral 50 mg, N = 6, mean ± SD, listed as atogepant): ~ 0.75
- T max, atogepant ([10]; plasma, single oral 50 mg, N = 6, median (range)): 1 (0.98–2.98) hours
- Substrate of P‐gp [11]: substrate
- Effect of quinidine (strong P‐gp inhibitor) on atogepant exposure ([12]; clinical DDI study): no clinically relevant increase in atogepant exposure
- Effect of co‐administration on atogepant exposure ([12]; multiple‐dose rifampin (strong CYP3A4 and P‐gp inducer)): significantly decreased atogepant exposure
- Effect of co‐administration on atogepant exposure ([12]; single‐dose rifampin (OATP inhibitor), healthy participants): significantly increased atogepant exposure
- Proportion of patients with ALT and AST elevations ≥ 3× upper limit of normal ([13]; atogepant 10 mg/day): 0.9%
- Proportion of patients with ALT and AST elevations ≥ 3× upper limit of normal ([13]; atogepant 30 mg/day): 0.9%
- Proportion of patients with ALT and AST elevations ≥ 3× upper limit of normal ([13]; atogepant 60 mg/day): 0.4%
- CLR (renal clearance) [14]: 0.9 to 1.5 L/h
- Proportion of administered dose excreted in urine as atogepant (parent drug) ([15]; N = 6): 4.84% ± 1.63%
- Proportion of administered dose excreted in urine as atogepant (parent drug) ([15]; N = 6, listed as atogepant): Approximately 5%
- Urine excretion, atogepant/total radioactivity ratio ([15]; N = 6): 0.605 ± 0.109
- CLR (renal clearance), atogepant ([15]; single oral 50 mg, N = 6): 1.18 ± 0.33 L/h
- Urine Ae0–t (total urine atogepant excretion) ([15]; up to 360 h post‐dose): 2.42 ± 0.82 mg

SMILES: O=C(CN1C(=O)C2(CCCC2)NC[C@H]1c1cc(F)cc(F)c1)Nc1ccc2c(c1)C[C@@]1(C2)C(=O)Nc2ncccc21 [MK‐3207]
- Liver toxicity in clinical trials [16]: liver toxicity concerns

SMILES: O=C(N[C@@H]1CC[C@@H](c2cccc(F)c2F)CN(CC(F)(F)F)C1=O)N1CCC(n2c(=O)[nH]c3ncccc32)CC1 [telcagepant]
- Liver toxicity in clinical trials [16]: liver toxicity concerns

From PMC12584159 (Clinical and Translational Science, 2025)
